Results published in ChEMBL document CHEMBL1129452, “Phenethylthiazolylthiourea (PETT) compounds as a new class of HIV-1 reverse transcriptase inhibitors. 2. Synthesis and further structure-activity relationship studies of PETT analogs” (J Med Chem, 1996).

Key:
[1] = target: T1, Human immunodeficiency virus type 1 reverse transcriptase (Human immunodeficiency virus 1, UniProt Q72547); test: Tested for the inhibition of mutant type (Cys181) HIV-1 (IIIB) RT
MT4 [2] = test: Tested for the inhibition of wild type HIV-1 (IIIB) replication in MT-4 cells; type: functional; details: Homo sapiens, read-out: ED50 (the source's name)
Method in brief: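 MT-4 human T cells in RPMI 1640 with 10% fetal calf serum, penicillin and streptomycin, seeded at 2 × 10⁴ cells/well and infected with 10-20 TCID₅₀ HIV-1 IIIB per well. Compounds were added over a concentration range and cultures kept at 37 °C in CO₂. Viability was read by XTT at day 5 or 6, and activity was taken as reduction of viral cytopathic effect.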

MT4 [3] = test: Inhibition of HIV-1(IIIB) variants (Ile100/Cys 181) in HIV-1 MT-4 cells; type: functional; details: Homo sapiens, read-out: ED50 (the source's name)
Method in brief: (§1)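 MT-4 cells (human T cell line) in RPMI 1640 with 10% fetal calf serum, penicillin and streptomycin, seeded at 2 × 10⁴ cells/well. Infected with 10-20 TCID₅₀ of mutant HIV-1 IIIB per well, with the compound added at different concentrations. Incubated at 37 °C in CO₂. Cell viability read by XTT dye at day 5 or 6. Activity taken as the reduction in viral cytopathic effect, given as ED₅₀. Mutants were raised by passage in stepwise increasing concentrations of non-nucleoside RT inhibitors.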

MT4 [4] = test: Inhibition of mutant type (Cys181) HIV-1 (IIIB) replication in MT-4 cells; type: functional; details: Homo sapiens, read-out: ED50 (the source's name); method in brief: as §1
MT4 [5] = test: Inhibition of mutant type (Ile100) HIV-1 (IIIB) replication in MT-4 cells; type: functional; details: Homo sapiens, read-out: ED50 (the source's name); method in brief: as §1
MT4 [6] = test: Inhibition of HIV-1(IIIB) variants (Ile100/Asn103) in HIV-1 MT-4 cells; type: functional; details: Homo sapiens, read-out: ED50 (the source's name); method in brief: as §1
[7] = target: T1, Human immunodeficiency virus type 1 reverse transcriptase; test: Tested for the inhibition of mutant type (Ile100) HIV-1 (IIIB) RT
[8] = target: T1, Human immunodeficiency virus type 1 reverse transcriptase; test: Tested for the inhibition of wild type HIV-1 (IIIB) RT
MT4 [9] = test: Inhibition of HIV-1(IIIB) variants (Ile100/Cys181 in HIV-1 MT-4 cells; type: functional; details: Homo sapiens, read-out: ED50 (the source's name); method in brief: as §1

SMILES	IC50 [1]	EC50 (MT4 [2])	EC50 (MT4 [3])	EC50 (MT4 [4])	EC50 (MT4 [5])	EC50 (MT4 [6])	IC50 [7]	IC50 [8]	EC50 (MT4 [9])
N#Cc1ccc(F)c(CC/N=C(\S)Nc2ccc(Cl)cn2)c1F	0.09 µM	0.006 µM	> 10 µM	0.05 µM	0.8 µM	> 10 µM	0.4 µM	0.009 µM	
COc1ccc(F)c(F)c1CCNC(=S)Nc1ccc(Br)cn1	0.004 µM	0.007 µM		0.04 µM	0.6 µM	> 10 µM	0.05 µM	0.003 µM	> 10 µM
